This note sets out measurements from ChEMBL document CHEMBL2163325, “Discovery of phosphoinositide 3-kinases (PI3K) p110β isoform inhibitor 4-[2-hydroxyethyl(1-naphthylmethyl)amino]-6-[(2S)-2-methylmorpholin-4-yl]-1H-pyrimidin-2-one, an effective antithrombotic agent without associated bleeding and insulin resistance” (Bioorg Med Chem Lett, 2012).

The target in data set [1] is Sodium channel protein type 5 subunit alpha (Homo sapiens, UniProt Q14524). The data set is described as follows: Inhibition of human NaV1.5 expressed in CHO cells at 31.6 uM by patch clamp assay. It counts as cell-based.
In the next data set the test system is Rattus norvegicus. The data set is described as follows: Toxicity in overnight fasted Sprague-Dawley rat assessed as induction of insulin resistance at 0.2 to 1.6 ug/kg/min administered as infusion for 30 mins. To be noted: in vivo, iv, 0.5 h.
Data set [2] in a line: Oral bioavailability in fasted Beagle dog at 2 umol/kg. Type of data set: ADME, organism-based, Canis lupus familiaris. The following applies: in vivo. The method in brief: (§1)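 Fasted male Beagle dogs, iv and po (N = 2 per route). Parameters derived by noncompartmental analysis of plasma concentrations.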
A short description of data set [3]: Toxicity in human adipocytes assessed as inhibition of insulin-induced glucose uptake at 3 to 40 uM. Type of data set: cell-based. To be noted: adipocyte.
Data set [4] is described as follows: Solubility of the compound in HBSS buffer at pH 7.4 by LC-MS analysis. It counts as physicochemical.
Data set [5] can be described thus: Antiplatelet activity in Beagle dog whole blood assessed as inhibition of ADP-induced platelet aggregation by impedance aggregometry. Type of data set: functional, tissue-based. To be noted: Canis lupus familiaris. The essentials:
(§2)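 Citrated whole blood drawn by venipuncture from healthy human donors or beagle dogs, sodium citrate at 11 mM final in blood. ADP-induced aggregation read by Multiplate impedance aggregometry. N > 3.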

Data set [6] addresses Phosphatidylinositol 4,5-bisphosphate 3-kinase catalytic subunit gamma isoform (Homo sapiens, UniProt P48736). The data set is described as follows: Inhibition of human recombinant His6-tagged PI3K […] expressed in baculovirus infected cells using DiC8-PI(4,5)P2 as substrate after 20 mins by AlphaScreen assay. On the technique in general: Alpha assays give light when donor and acceptor beads are brought close together.

Data set [7] can be described thus: Fraction unbound in dog plasma after 18 hrs by equilibrium dialysis method. Type of data set: ADME, cell-free, Canis lupus familiaris. The essentials:
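Unbound plasma fraction determined by equilibrium dialysis, 18 h at 37 °C.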

Data set [8] in a line: Lipophilicity, log D of the compound at pH 7.4 by HPLC analysis. It counts as physicochemical. The following applies: buffer. The method in brief: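 LogD measured at pH 7.4 by HPLC.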
In a further data set the test system is Liver microsomes. The data set is described as follows: Drug metabolism in human liver microsomes assessed as reactive metabolite formation after 30 mins in presence of glutathione relative to clozapine. The following applies: 0.5 h. It counts as ADME, Microsome. The essentials: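 Incubation with human liver microsomes (1 mg/mL) plus glutathione for 30 min. Summed glutathione-adduct peak areas divided by the major adduct peak area of clozapine control (average, N = 3). Ratio >1 ranked high, 0.25–1 medium, <0.25 low.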
On the technique in general: Liver microsomes are a subcellular fraction often used to study metabolism.

The nature of data set [9]: Antiplatelet activity in human whole blood assessed as inhibition of ADP-induced platelet aggregation by impedance aggregometry. It counts as functional, tissue-based. The method in brief:
as §2

Data set [10] in a line: Half life in human liver microsomes at 2 uM. It counts as ADME, Microsome.
A further data set deals with Cytochrome P450 2C9 (Homo sapiens, UniProt P11712). The data set is described as follows: Inhibition of CYP2C9. It counts as ADME.
Data set [11] addresses Voltage-gated inwardly rectifying potassium channel KCNH2 (Homo sapiens, UniProt Q12809). The data set is described as follows: Inhibition of human ERG expressed in CHO cells at 31.6 uM by patch clamp assay. Type of data set: cell-based.
In data set [12] the target is T1, Phosphatidylinositol 4,5-bisphosphate 3-kinase catalytic subunit delta isoform (Homo sapiens, UniProt O00329).
T1 sequence (O00329 whole entry): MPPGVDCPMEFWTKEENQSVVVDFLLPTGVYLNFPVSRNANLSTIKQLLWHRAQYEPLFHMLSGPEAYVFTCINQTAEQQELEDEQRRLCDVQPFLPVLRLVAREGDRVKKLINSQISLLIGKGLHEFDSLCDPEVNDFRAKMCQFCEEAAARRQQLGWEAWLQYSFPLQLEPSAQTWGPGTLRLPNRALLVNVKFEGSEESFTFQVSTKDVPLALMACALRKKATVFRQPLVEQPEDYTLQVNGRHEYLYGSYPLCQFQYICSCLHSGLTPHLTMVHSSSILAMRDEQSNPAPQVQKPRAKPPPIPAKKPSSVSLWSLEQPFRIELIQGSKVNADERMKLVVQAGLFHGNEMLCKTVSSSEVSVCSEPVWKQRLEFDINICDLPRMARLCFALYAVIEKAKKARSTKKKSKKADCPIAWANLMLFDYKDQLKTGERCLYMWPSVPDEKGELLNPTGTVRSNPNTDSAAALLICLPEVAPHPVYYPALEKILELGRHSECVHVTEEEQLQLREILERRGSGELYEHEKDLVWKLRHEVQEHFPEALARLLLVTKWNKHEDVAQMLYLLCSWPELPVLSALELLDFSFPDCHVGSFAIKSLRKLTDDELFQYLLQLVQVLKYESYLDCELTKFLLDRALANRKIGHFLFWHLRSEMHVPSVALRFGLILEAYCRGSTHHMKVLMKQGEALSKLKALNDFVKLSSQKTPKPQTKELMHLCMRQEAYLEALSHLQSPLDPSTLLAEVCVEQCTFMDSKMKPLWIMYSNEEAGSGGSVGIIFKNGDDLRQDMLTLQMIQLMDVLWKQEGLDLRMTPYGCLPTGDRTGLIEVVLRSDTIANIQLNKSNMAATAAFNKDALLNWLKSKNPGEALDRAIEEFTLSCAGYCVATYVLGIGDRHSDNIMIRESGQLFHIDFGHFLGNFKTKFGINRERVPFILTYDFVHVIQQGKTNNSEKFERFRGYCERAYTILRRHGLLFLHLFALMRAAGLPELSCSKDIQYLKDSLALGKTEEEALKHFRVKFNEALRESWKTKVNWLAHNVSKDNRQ
The data set is described as follows: Inhibition of human recombinant His6-tagged PI3K p110delta expressed in baculovirus infected cells using DiC8-PI(4,5)P2 as substrate after 20 mins by AlphaScreen assay.

Data set [13] has as its target Voltage-gated potassium channel, IKs; KCNQ1(Kv7.1)/KCNE1(MinK) (Homo sapiens, UniProt P51787+P15382). The data set is described as follows: Inhibition of human IKs expressed in CHO cells at 31.6 uM by patch clamp assay. Type of data set: cell-based.
For data set [14], the target named is T2, Phosphatidylinositol 4,5-bisphosphate 3-kinase catalytic subunit beta isoform (Homo sapiens, UniProt P42338). The data set is described as follows: Inhibition of human recombinant His6-tagged PI3K p110beta expressed in baculovirus infected cells using DiC8-PI(4,5)P2 as substrate after 20 mins by AlphaScreen assay.
Data set [15] is described as follows: Antiplatelet activity in human platelet rich plasma assessed as inhibition of collagen-induced platelet aggregation by light transmission aggregometry. It counts as functional. The essentials: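 Healthy-donor blood drawn by venipuncture into sodium citrate (11 mM final in blood), then platelet rich plasma prepared. Collagen-induced aggregation measured by light transmission aggregometry, either in an aggregometer or in an in-house 96-well plate format.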

Data set [16] is described as follows: Clearance in fasted Beagle dog at 1 umol/kg, iv and 2 umol/kg, po. It counts as ADME, organism-based, Canis lupus familiaris. The following applies: in vivo. The essentials: as §1
Data set [17] concerns the target Voltage-dependent L-type calcium channel subunit alpha-1C (Homo sapiens, UniProt Q13936). The data set is described as follows: Inhibition of human CaV1.2 expressed in CHO cells at 31.6 uM by patch clamp assay. It counts as cell-based.
The species named for a further data set is Homo sapiens. The data set is described as follows: Selectivity ratio of IC50 for human PI3K p110alpha to IC50 for human PI3K p110beta.
Data set [18] concerns the target T2, Phosphatidylinositol 4,5-bisphosphate 3-kinase catalytic subunit beta isoform. The data set is described as follows: Inhibition of human PI3K p110beta-mediated AKT phosphorylation at Ser473 in MDA-MB-468 cells after 2 hrs by fluorescence microplate cytometric analysis. It counts as cell-based. The essentials: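 MDA-MB-468 cells kept in DMEM with 10% heat-inactivated FCS and L-glutamine. Seeded at 1500 cells/well, incubated overnight at 37 °C, 5% CO2. Exposed to compound for 2 h. Ser473 phospho-Akt detected with a specific antibody by laser scanning fluorescence microplate cytometry.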

In brackets after ≈: the same amount, converted by molar mass.

T2 sequence (P42338 whole entry, canonical isoform): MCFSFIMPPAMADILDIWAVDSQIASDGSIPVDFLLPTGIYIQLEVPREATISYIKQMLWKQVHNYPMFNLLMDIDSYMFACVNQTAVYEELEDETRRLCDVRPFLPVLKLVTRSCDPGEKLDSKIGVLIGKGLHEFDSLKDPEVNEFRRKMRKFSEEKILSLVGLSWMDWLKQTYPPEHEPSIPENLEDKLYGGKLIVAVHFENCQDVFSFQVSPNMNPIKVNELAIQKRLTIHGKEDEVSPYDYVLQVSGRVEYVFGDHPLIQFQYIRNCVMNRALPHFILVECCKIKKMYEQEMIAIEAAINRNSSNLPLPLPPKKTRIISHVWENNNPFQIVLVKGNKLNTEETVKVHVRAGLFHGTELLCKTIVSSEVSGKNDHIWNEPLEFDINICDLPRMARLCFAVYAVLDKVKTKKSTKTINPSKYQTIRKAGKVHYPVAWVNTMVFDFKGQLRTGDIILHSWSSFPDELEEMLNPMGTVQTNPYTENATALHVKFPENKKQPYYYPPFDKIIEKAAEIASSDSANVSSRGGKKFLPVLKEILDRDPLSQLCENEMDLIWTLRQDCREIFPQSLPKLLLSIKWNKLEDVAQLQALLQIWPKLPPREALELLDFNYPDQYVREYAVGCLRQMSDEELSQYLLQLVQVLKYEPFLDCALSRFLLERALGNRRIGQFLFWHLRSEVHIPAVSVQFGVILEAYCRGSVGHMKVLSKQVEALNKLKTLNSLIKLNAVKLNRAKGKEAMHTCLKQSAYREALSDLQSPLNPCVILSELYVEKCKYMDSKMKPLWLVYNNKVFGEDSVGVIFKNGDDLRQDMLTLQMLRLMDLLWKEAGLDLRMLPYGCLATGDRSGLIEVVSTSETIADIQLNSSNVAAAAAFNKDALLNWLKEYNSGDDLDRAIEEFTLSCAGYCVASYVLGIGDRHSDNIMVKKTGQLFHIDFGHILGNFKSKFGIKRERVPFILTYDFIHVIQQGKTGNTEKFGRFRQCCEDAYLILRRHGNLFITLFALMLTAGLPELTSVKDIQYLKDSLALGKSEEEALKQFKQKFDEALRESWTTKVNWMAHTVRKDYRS
Sequence of Sodium channel protein type 5 subunit alpha (Q14524 whole entry, the tested form may be a part): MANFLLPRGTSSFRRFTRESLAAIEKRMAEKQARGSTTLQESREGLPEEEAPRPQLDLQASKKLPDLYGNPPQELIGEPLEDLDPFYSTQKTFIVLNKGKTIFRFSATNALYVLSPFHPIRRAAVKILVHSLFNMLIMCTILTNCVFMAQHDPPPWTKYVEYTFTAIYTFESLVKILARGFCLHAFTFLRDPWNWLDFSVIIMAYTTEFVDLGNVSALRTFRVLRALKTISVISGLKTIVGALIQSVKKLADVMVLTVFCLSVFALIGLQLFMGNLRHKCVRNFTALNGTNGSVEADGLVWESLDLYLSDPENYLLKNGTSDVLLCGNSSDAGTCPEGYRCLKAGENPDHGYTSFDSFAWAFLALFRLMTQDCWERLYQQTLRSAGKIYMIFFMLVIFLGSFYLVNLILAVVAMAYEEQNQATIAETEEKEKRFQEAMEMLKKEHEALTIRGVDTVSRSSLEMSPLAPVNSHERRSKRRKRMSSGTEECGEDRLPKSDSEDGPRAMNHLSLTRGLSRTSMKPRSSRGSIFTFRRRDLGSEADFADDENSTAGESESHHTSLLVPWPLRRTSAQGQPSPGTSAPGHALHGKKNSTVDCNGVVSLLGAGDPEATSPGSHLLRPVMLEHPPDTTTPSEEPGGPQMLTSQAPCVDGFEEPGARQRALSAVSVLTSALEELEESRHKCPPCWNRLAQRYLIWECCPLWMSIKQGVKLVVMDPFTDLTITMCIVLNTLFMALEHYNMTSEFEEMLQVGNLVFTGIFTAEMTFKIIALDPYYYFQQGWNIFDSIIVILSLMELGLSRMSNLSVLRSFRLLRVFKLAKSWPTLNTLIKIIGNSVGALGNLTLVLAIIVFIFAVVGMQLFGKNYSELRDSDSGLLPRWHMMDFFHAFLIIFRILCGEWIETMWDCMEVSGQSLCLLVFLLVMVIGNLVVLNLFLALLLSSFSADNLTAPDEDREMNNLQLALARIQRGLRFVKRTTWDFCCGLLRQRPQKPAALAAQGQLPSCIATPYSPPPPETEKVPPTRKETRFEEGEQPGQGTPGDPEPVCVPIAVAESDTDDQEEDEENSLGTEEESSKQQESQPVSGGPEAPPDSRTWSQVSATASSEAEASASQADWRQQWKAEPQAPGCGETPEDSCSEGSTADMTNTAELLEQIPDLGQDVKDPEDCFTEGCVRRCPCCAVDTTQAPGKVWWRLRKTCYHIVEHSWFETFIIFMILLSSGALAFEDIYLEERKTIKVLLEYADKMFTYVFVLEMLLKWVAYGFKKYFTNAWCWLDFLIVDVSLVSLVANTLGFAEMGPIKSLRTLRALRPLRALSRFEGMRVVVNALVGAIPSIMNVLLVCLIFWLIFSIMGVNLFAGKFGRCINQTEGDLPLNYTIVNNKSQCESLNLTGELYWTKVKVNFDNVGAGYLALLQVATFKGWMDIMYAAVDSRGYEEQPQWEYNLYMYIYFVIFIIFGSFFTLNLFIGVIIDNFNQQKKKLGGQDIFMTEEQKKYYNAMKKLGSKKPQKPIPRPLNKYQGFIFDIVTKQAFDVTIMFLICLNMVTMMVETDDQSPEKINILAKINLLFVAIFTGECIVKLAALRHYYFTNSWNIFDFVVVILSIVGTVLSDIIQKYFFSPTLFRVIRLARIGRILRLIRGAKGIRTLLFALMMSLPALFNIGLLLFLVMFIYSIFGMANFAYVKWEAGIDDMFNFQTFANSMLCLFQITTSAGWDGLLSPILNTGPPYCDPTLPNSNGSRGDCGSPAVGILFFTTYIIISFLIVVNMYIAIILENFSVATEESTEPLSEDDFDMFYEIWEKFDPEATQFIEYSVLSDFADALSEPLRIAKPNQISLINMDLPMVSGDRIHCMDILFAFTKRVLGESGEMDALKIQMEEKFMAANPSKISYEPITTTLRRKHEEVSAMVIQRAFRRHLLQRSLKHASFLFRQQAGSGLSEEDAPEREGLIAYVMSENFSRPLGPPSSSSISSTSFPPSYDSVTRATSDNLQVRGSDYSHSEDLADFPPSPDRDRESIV
Sequence of Phosphatidylinositol 4,5-bisphosphate 3-kinase catalytic subunit gamma isoform (P48736 whole entry, canonical isoform): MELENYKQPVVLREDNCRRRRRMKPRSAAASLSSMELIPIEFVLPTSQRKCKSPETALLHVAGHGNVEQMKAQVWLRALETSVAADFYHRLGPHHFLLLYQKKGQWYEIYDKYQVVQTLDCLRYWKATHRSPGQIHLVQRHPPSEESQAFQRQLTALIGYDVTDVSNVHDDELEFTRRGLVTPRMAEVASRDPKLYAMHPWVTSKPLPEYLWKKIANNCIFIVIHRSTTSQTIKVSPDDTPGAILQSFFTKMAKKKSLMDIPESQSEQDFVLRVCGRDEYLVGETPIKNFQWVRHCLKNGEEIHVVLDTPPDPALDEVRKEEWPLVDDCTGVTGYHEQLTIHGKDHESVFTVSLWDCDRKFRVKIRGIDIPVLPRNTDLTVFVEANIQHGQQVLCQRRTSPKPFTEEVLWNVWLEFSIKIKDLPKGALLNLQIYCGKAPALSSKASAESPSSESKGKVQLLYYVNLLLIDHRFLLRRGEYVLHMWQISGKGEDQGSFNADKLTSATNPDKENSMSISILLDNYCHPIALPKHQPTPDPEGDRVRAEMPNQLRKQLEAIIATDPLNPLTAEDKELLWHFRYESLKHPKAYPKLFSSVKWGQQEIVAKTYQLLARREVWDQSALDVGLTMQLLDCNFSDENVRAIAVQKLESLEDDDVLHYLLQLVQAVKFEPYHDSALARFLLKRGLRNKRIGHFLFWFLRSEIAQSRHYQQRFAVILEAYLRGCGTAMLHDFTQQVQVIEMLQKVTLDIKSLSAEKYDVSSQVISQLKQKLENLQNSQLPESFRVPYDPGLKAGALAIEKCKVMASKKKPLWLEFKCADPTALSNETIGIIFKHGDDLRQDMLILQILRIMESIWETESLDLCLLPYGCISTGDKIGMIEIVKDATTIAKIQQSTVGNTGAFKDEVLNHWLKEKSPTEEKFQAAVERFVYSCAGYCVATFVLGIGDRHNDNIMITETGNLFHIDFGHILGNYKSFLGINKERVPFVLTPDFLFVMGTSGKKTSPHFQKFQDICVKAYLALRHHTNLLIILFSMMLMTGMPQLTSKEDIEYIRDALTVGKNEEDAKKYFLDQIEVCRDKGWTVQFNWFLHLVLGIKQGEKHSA
Sequence of Voltage-gated potassium channel, IKs; KCNQ1(Kv7.1)/KCNE1(MinK) (P51787 whole entry, canonical isoform): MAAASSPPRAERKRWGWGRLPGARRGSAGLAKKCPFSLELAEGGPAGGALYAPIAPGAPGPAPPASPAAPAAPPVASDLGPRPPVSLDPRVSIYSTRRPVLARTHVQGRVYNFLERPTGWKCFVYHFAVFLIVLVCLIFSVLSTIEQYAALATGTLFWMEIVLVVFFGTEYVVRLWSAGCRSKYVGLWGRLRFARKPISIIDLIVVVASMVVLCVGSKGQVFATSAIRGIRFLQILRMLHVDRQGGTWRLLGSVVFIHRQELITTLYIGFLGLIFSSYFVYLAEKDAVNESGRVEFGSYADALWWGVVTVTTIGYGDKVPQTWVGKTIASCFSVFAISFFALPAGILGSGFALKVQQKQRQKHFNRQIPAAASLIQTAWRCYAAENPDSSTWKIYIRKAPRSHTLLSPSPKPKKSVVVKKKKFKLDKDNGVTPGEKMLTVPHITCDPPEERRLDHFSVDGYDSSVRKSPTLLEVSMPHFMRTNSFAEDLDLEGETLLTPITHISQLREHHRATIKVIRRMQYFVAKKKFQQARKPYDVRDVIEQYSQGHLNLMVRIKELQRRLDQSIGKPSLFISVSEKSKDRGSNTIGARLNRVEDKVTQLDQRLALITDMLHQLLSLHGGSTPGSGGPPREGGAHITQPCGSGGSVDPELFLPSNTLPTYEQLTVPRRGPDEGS

One may read the bioavailability as the share of a dose that reaches the circulation, judged against a reference dose that is usually intravenous. High values mean good availability, low ones poor availability. One may read the solubility as the dissolved amount per volume that the medium holds. High values mean a readily soluble substance, low ones a poorly soluble substance. A word on the IC50: it is the concentration at which inhibition is half-maximal. Usually fraction unbound stands for the share of the substance not bound to proteins or other matrix. For orientation: logD means lipophilicity at a set pH, counting ionised and neutral species. A lower logD goes with a more hydrophilic compound. Broadly, the half-life is how long it takes for the measured level to halve. Consider `C[C@H]1CN(c2cc(N(CCO)Cc3cccc4ccccc34)[nH]c(=O)n2)CCO1`, for which the “inhibition (INH)” value in data set [1], in data set [11], in data set [13] and in data set [17] was “Not Active” each time. The Activity entry (in the data set on Rattus norvegicus; in data set [3]) was “Non-toxic” each time. In data set [2], this compound registered a bioavailability of 25%. In addition, in [4], the solubility was 100 µM (≈ 39.4 µg/mL). In addition, the IC50 in [5] stood at 3800 nM; in data set [6], 97400 nM; in data set [9], 2100 nM; on Cytochrome P450 2C9 it was 4000 nM; in data set [12], 168 nM; in data set [14], 38 nM. Further, the IC50 in [15] is 400 nM; in data set [18] it was 195 nM. The compound further came in with a fraction unbound at 18 h in [7] of 0.3. The compound also registered a logD in data set [8] of 1.9. The Drug metabolism result in the data set with Liver microsomes was “Not Active”. The compound further gave a half-life at 2 µM in data set [10] above 2.88 h. For the same compound, the clearance in [16] was determined as 18 mL/min/kg. Moreover, the Ratio IC50 in the data set filed under Homo sapiens is above 700.
